This note sets out measurements from ChEMBL document CHEMBL2062523, “Synthesis and evaluation of the quorum sensing inhibitory effect of substituted triazolyldihydrofuranones” (Bioorg Med Chem, 2012).

Format in all cases: functional
The test system of assay [1] is Pseudomonas aeruginosa. In words: Antagonist activity at Pseudomonas aeruginosa QSIS2 LasR-mediated quorum sensing co-expressing SacB1 assessed as inhibition of 3-oxo-C12-HSL-induced luminescence at 1 mM […] by reporter gene assay.
Assay [2] has as its target T1, Transcriptional activator protein LuxR (Aliivibrio fischeri) (UniProt P12746).
T1 sequence (whole entry): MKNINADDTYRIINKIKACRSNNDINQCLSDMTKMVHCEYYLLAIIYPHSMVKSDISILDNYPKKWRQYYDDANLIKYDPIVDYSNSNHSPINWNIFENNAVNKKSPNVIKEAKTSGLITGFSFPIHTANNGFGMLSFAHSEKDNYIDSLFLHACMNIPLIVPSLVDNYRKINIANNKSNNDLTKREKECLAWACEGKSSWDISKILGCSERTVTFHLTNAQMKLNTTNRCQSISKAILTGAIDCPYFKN
As to the kind of experiment: Antagonist activity at Vibrio fischeri LuxR-mediated quorum sensing expressed in Escherichia coli JB523 assessed as inhibition of C6-HSL-induced GFP expression at 0.1 mM after 24 hrs by reporter gene assay. The essentials: (§1)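 JB523 GFP biosensor in LB/0.4% NaCl at OD590 0.1 with tetracycline 100 µg/ml final; compounds co-added with C6-HSL (5 µM). Plates kept 24 h at 30 °C, then GFP read at 485/510 nm. Each compound tested in twelve wells, assay repeated at least three times.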

Assay [3] concerns the target T1, Transcriptional activator protein LuxR (Aliivibrio fischeri). In words: Antagonist activity at Vibrio fischeri LuxR-mediated quorum sensing expressed in Escherichia coli JB523 assessed as inhibition of C6-HSL-induced GFP expression at 1 mM after 24 hrs by reporter gene assay. In a few lines: as §1
The subject of assay [4] is Pseudomonas aeruginosa. In words: Agonist activity at Pseudomonas aeruginosa QSIS2 LasR-mediated quorum sensing coexpressing SacB1 assessed as […] by reporter gene assay.
Assay [5] relates to Pseudomonas aeruginosa. As to the kind of experiment: Agonist activity at Pseudomonas aeruginosa QSIS2 LasR-mediated quorum sensing co-expressing SacB1 assessed as luminescence at 0.1 mM after 24 hrs by reporter gene assay.
Assay [6] deals with Pseudomonas aeruginosa. As to the kind of experiment: Antagonist activity at Pseudomonas aeruginosa QSIS2 LasR-mediated quorum sensing co-expressing SacB1 assessed as inhibition of 3-oxo-C12-HSL-induced luminescence at 0.5 mM after 24 hrs by reporter gene assay.
The next assay deals with Burkholderia cenocepacia. In words: Antibacterial activity against Burkholderia cenocepacia LMG16656 after 20 hrs by broth microdilution assay. Conditions: LMG16656, 20 h. In a few lines: (§2)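 EUCAST broth microdilution in triplicate, inoculum about 5 × 10^5 CFU/ml. Incubated 20 h at 37 °C, then OD590 read. Compounds from 100 mM DMSO stocks, diluted in water.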
Assay [7] addresses T1, Transcriptional activator protein LuxR (Aliivibrio fischeri). As to the kind of experiment: Agonist activity at Vibrio fischeri LuxR-mediated quorum sensing expressed in Escherichia coli JB523 assessed as GFP expression at 0.25 mM after 24 hrs by reporter gene assay. The essentials: (§3)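 E. coli JB523 (pJBA130, luxR-PluxI–GFP) overnight culture diluted to OD590 0.1 in LB with 0.4% NaCl, tetracycline 100 µg/ml final. Compounds 100–1000 µM added without signal; C6-HSL (5 µM) as positive control, water as negative. 24 h at 30 °C; GFP fluorescence ex 485/em 510 nm. Twelve wells per compound, ≥3 repeats.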

Assay [8] deals with Pseudomonas aeruginosa. As to the kind of experiment: Agonist activity at Pseudomonas aeruginosa QSIS2 LasR-mediated quorum sensing co-expressing SacB1 assessed as luminescence at 0.5 mM after 24 hrs by reporter gene assay.
Assay [9] has as its system Pseudomonas aeruginosa. In words: Antibacterial activity against Pseudomonas aeruginosa PAO1 after 20 hrs by broth microdilution assay. Conditions: PAO1, 20 h. In a few lines:
as §2

Assay [10] has as its target T1, Transcriptional activator protein LuxR (Aliivibrio fischeri). In words: Agonist activity at Vibrio fischeri LuxR-mediated quorum sensing expressed in Escherichia coli JB523 assessed as GFP expression at 0.5 mM after 24 hrs by reporter gene assay. The essentials:
as §3

Assay [11] has as its system Pseudomonas aeruginosa. As to the kind of experiment: Agonist activity at Pseudomonas aeruginosa QSIS2 LasR-mediated quorum sensing co-expressing SacB1 assessed as luminescence at 0.25 mM after 24 hrs by reporter gene assay.
For assay [12], the system named is Pseudomonas aeruginosa. In words: Antibacterial activity against Pseudomonas aeruginosa QSIS2 after 20 hrs by broth microdilution assay. Conditions: QSIS2, 20 h. In a few lines: as §2
The test system of the next assay is Escherichia coli. In words: Antibacterial activity against Escherichia coli JB523 after 20 hrs by broth microdilution assay. Conditions: JB523, 20 h. In a few lines: as §2
For assay [13], the target named is T1, Transcriptional activator protein LuxR (Aliivibrio fischeri). In words: Agonist activity at Vibrio fischeri LuxR-mediated quorum sensing expressed in Escherichia coli JB523 assessed as GFP expression at 1 mM after 24 hrs by reporter gene assay. The essentials:
as §3

Assay [14] relates to Pseudomonas aeruginosa. As to the kind of experiment: Antagonist activity at Pseudomonas aeruginosa QSIS2 LasR-mediated quorum sensing co-expressing SacB1 assessed as inhibition of 3-oxo-C12-HSL-induced luminescence at 0.1 mM after 24 hrs by reporter gene assay.
In assay [15] the test system is Pseudomonas aeruginosa. In words: Antagonist activity at Pseudomonas aeruginosa QSIS2 LasR-mediated quorum sensing co-expressing SacB1 assessed as inhibition of 3-oxo-C12-HSL-induced luminescence at 0.25 mM […] by reporter gene assay.
Assay [16] has as its target T1, Transcriptional activator protein LuxR (Aliivibrio fischeri). As to the kind of experiment: Antagonist activity at Vibrio fischeri LuxR-mediated quorum sensing expressed in Escherichia coli JB523 assessed as inhibition of C6-HSL-induced GFP expression after 24 hrs by reporter gene assay. In a few lines: as §1
Assay [17] shares this target. In words: Antagonist activity at Vibrio fischeri LuxR expressed in Escherichia coli JB523 assessed as inhibition of C6-HSL-induced GFP expression at 0.5 mM after 24 hrs by reporter gene assay. The essentials: as §1
Assay [18] shares this target. As to the kind of experiment: Agonist activity at Vibrio fischeri LuxR-mediated quorum sensing expressed in Escherichia coli JB523 assessed as GFP expression at 0.1 mM after 24 hrs by reporter gene assay. The essentials:
as §3

The test system of assay [19] is Pseudomonas aeruginosa. As to the kind of experiment: Agonist activity at Pseudomonas aeruginosa QSIS2 LasR-mediated quorum sensing co-expressing SacB1 assessed as luminescence after 24 hrs by reporter gene assay.

Values after ≈ are worked out from the molar mass of the structure shown. Active and inactive are the calls of the source. The calls are words filed in the database; no cut-off is given here.

Regarding `CCCCCCc1cn(C2CCOC2=O)nn1` (stereo not drawn), the inhibition entry with Pseudomonas aeruginosa [1], in the assay on Pseudomonas aeruginosa [6], in the assay with Pseudomonas aeruginosa [14] and with Pseudomonas aeruginosa [15] was “inactive” in each case. Moreover, the inhibition in assay [2] is 11.6%; in assay [3] it was 34.3%; in [16], “Dose-dependent effect”; in assay [17] it was 23.2%. Further, the outcome (with Pseudomonas aeruginosa [4]; with Pseudomonas aeruginosa [5]; in the assay with Pseudomonas aeruginosa [8]; in the assay with Pseudomonas aeruginosa [11]; in assay [18]) was inactive. Also, the MIC against Burkholderia cenocepacia, against Pseudomonas aeruginosa [9], in the assay with Pseudomonas aeruginosa [12] and against Escherichia coli was 5 mM (≈ 1190 µg/mL) in each case. Also, the results for the Activity in assay [7], in assay [10] and in assay [13] were 10%, 17.5% and 32.7%, respectively.

For the molecule `CCCCc1cn(C2CCOC2=O)nn1` (stereo not drawn), the inhibition result in the assay with Pseudomonas aeruginosa [1], in the assay on Pseudomonas aeruginosa [6], with Pseudomonas aeruginosa [14] and with Pseudomonas aeruginosa [15] was “inactive” in each case. Besides, the inhibition in assay [2] is 12.7%; in assay [3], 27.9%; in assay [16] it was “Dose-dependent effect”; in [17], 22.5%. Moreover, the result (in the assay on Pseudomonas aeruginosa [4]; in the assay with Pseudomonas aeruginosa [5]; in [7]; in the assay on Pseudomonas aeruginosa [8]; in the assay with Pseudomonas aeruginosa [11]; in assay [18]) was inactive. The MIC in the assay with Burkholderia cenocepacia, with Pseudomonas aeruginosa [9], with Pseudomonas aeruginosa [12] and in the assay with Escherichia coli was 5 mM (≈ 1050 µg/mL) throughout. Besides, the Activity stood at 11.6% in assay [10] and 17.3% in assay [13].

Turning to `O=C1OCCC1n1cc(Cc2ccccc2)nn1` (stereo not drawn), the inhibition in the assay with Pseudomonas aeruginosa [1] was 49.9%; in assay [2] it was 6.3%; in [3], 34.4%; in assay [16], “Dose-dependent effect”; in assay [17], 29.6%. The Activity result in the assay with Pseudomonas aeruginosa [19] was “Dose-dependent effect”; with Pseudomonas aeruginosa [4], 67.5%; in the assay with Pseudomonas aeruginosa [5], 19.1%; in the assay with Pseudomonas aeruginosa [8] it was 39.7%; in the assay with Pseudomonas aeruginosa [11], 31.1%. Further, the inhibition entry in the assay on Pseudomonas aeruginosa [6], in the assay on Pseudomonas aeruginosa [14] and in the assay with Pseudomonas aeruginosa [15] was “inactive” each time. For the same molecule, the minimal inhibitory concentration (MIC) in the assay on Burkholderia cenocepacia, in the assay with Pseudomonas aeruginosa [9], in the assay with Pseudomonas aeruginosa [12] and in the assay with Escherichia coli was 5 mM (≈ 1220 µg/mL) in each case. Moreover, the result in assay [7], in assay [10], in assay [13] and in assay [18] was inactive.

As for `O=C1OCCC1n1cc(-c2ccccc2)nn1` (stereo not drawn), the inhibition result (in the assay on Pseudomonas aeruginosa [1]; in [2]; with Pseudomonas aeruginosa [6]; in the assay on Pseudomonas aeruginosa [14]; with Pseudomonas aeruginosa [15]) was “inactive” in each case. Also, the Activity entry in the assay on Pseudomonas aeruginosa [19] is “Dose-dependent effect”; with Pseudomonas aeruginosa [4], 22.2%; in the assay with Pseudomonas aeruginosa [8] it was 14.4%; in assay [13] it was 12.8%. In addition, the inhibition is 26.9% in assay [3], “Dose-dependent effect” in [16] and 24.5% in assay [17]. Further, the result (with Pseudomonas aeruginosa [5]; in assay [7]; in assay [10]; in the assay on Pseudomonas aeruginosa [11]; in assay [18]) was inactive. In addition, the minimum inhibitory concentration (MIC) came to 5 mM (≈ 1150 µg/mL) in the assay on Burkholderia cenocepacia, 5 mM (≈ 1150 µg/mL) against Pseudomonas aeruginosa [9], 5 mM (≈ 1150 µg/mL) against Pseudomonas aeruginosa [12] and 10 mM (≈ 2290 µg/mL) in the assay with Escherichia coli.

With `CCCCCCCCCCc1cn(C2CCOC2=O)nn1` (stereo not drawn), the inhibition amounted to 21.9% in the assay on Pseudomonas aeruginosa [1]; 12.4% in [2]; 31.9% in assay [3]; 15% in the assay with Pseudomonas aeruginosa [6]; 7% in the assay with Pseudomonas aeruginosa [14]; 8.1% in the assay with Pseudomonas aeruginosa [15]. Also, the inhibition entry in assay [16] is “Dose-dependent effect”; in [17], 28%. Also, the Activity entry in the assay with Pseudomonas aeruginosa [19] was “Dose-dependent effect”; in the assay with Pseudomonas aeruginosa [4], 57.2%; in the assay on Pseudomonas aeruginosa [5], 32.1%; in the assay with Pseudomonas aeruginosa [8] it was 38%; in the assay on Pseudomonas aeruginosa [11], 31.4%. The MIC in the assay with Burkholderia cenocepacia, with Pseudomonas aeruginosa [9], with Pseudomonas aeruginosa [12] and against Escherichia coli was 2.5 mM (≈ 734 µg/mL) in each case. The result in assay [7], in assay [10], in assay [13] and in assay [18] was inactive.

Take `CCCCCc1cn(C2CCOC2=O)nn1` (stereo not drawn): the inhibition result with Pseudomonas aeruginosa [1], with Pseudomonas aeruginosa [6], with Pseudomonas aeruginosa [14] and with Pseudomonas aeruginosa [15] was “inactive” each time. Further, the inhibition in assay [2] was 9%; in assay [3] it was 35.1%; in [16], “Dose-dependent effect”; in assay [17], 27.5%. In addition, the result (with Pseudomonas aeruginosa [4]; in the assay with Pseudomonas aeruginosa [5]; with Pseudomonas aeruginosa [8]; with Pseudomonas aeruginosa [11]; in assay [18]) was inactive. Further, the minimal inhibitory concentration (MIC) with Burkholderia cenocepacia, in the assay on Pseudomonas aeruginosa [9], with Pseudomonas aeruginosa [12] and with Escherichia coli was 5 mM (≈ 1120 µg/mL) in each case. Besides, the Activity came out at 5.7% in assay [7], 16.3% in assay [10] and 25.9% in assay [13].

Turning to `CCCCCCCc1cn(C2CCOC2=O)nn1` (stereo not drawn), the inhibition result in the assay with Pseudomonas aeruginosa [1], in the assay with Pseudomonas aeruginosa [6], in the assay with Pseudomonas aeruginosa [14] and in the assay on Pseudomonas aeruginosa [15] was “inactive” in each case. In addition, the inhibition is 13.7% in assay [2], 39% in assay [3], “Dose-dependent effect” in [16] and 34.6% in [17]. Also, the result (with Pseudomonas aeruginosa [4]; in the assay on Pseudomonas aeruginosa [5]; with Pseudomonas aeruginosa [8]; with Pseudomonas aeruginosa [11]; in assay [18]) was inactive. The minimum inhibitory concentration (MIC) in the assay with Burkholderia cenocepacia, in the assay with Pseudomonas aeruginosa [9], against Pseudomonas aeruginosa [12] and against Escherichia coli was 5 mM (≈ 1260 µg/mL) each time. For the same molecule, the Activity in assay [7] was 8%; in [10], 12.2%; in [13], 17.6%.
